Screening results as filed in PubChem BioAssay.
In the library only some 2.2% were active in any assay of this set; here they are far more common.
C8 TRAIL sens – sensitizes caspase-8 expressing cells to TRAIL | NB7+C8 cells + TRAIL, ATPlite viability luminescence | inhibition (viability loss, TRAIL sensitization), % at 10 µM | 360,000 compounds, 1% hits;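 active = compounds causing at least 50% loss of cell viability in the single-dose screen, relative to plate controls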
PPC-1+TRAIL kill – kills PPC-1 cancer cells in the presence of TRAIL; cell killing (% activity), % at 4 µM or 5 µM; 220,000 compounds, 0.41% hits; PPC-1 cells + TRAIL, ATPLite viability luminescence;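 active = cell killing above 50% in the first pass at 4 µM, then a duplicate retest at 5 µM averaging 50% or more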
Wee1 degr inh – human Wee1 degradation inhibition, primary screen. 220,000 compounds, 1.2% hits. HeLa Luc-Wee1K328M stability, luciferase luminescence; 100% = proteasome inhibitor MG132 effect. reporter increase, % at 5 µM. P30291;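 active = activation above the mean of all tested compounds plus 3 SD, set per screening run, cut at about 8.8% in these data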;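 also: cells exposed to compound for 20 h before luminescence read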
PKD1 kinase inh – PKD1 (human) kinase inhibition | inhibition, % (test concentration not listed) | 200,000 compounds, 0.056% hits | PKD1 kinase fluorescence polarization assay; in the data active = inhibition above about 50%
FLuc stim CS – affects firefly luciferase, flagging false hits in luciferase stimulation screens. ATPlite luciferase biochemical, luminescence, 10 min; 0 = ATP-free wells, 1 = DMSO control. activation factor at 10 µM. 200,000 tested, under 10 active;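 active = luciferase activation factor, scaled between plate controls, of at least 2 with compound at 10 µM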
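Assay system: Luciferase/luciferin detection reagent, cell-free biochemical luciferase assay / Also added: ATP substrate / Schedule: 10 min at ambient temperature / Measured by: luminescence measurement of luciferase light output / Benchmarks: low control with PBS replacing ATP, high control enzyme plus ATP without compound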
FLuc inh counter – counter-screen for luciferase assay inhibitors: firefly luciferase inhibition; P08659; ATPLite firefly luciferase biochemical luminescence, 10 min; inhibition, % at 10 µM; 200,000 compounds, 1.5% hits;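 active = inhibition above about 50% when tested at 10 µM, limit read from the data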
PPC1 cytotox – kills PPC-1 cells. shares compounds with PPC-1+TRAIL kill. PPC-1 viability, ATPlite luminescence, overnight. cytotoxicity, % at 5 µM. 1,200 compounds, 50% hits. AID 1447;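 active = reconfirmed compounds whose average cytotoxicity reaches 50% or more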
Large screens that a line does not name were inactive (follow-up assays come after a bar, where shown).

Cc1cc(C(=O)COC(=O)c2cccn2C)c(C)n1Cc1ccco1	C8 TRAIL sens 63, FLuc inh counter 80 | PPC1 cytotox inactive
CCc1ccc(NC(=O)Cn2nc(C(=O)O)c3ccccc3c2=O)cc1	none (no result: PPC-1+TRAIL kill, Wee1 degr inh, PKD1 kinase inh, FLuc stim CS, FLuc inh counter)
Cc1cccc(C(=O)N2CCC[C@H]2C(=O)N2CCC[C@H]2C(=O)NCc2ccncc2)c1	none (no result: PPC-1+TRAIL kill, Wee1 degr inh, PKD1 kinase inh, FLuc stim CS, FLuc inh counter)
C/C(=N/NC(=O)c1ccc(-c2ccccc2)cc1)c1cccc(O)c1	none (no result: PPC-1+TRAIL kill, Wee1 degr inh, PKD1 kinase inh, FLuc stim CS, FLuc inh counter)
COCCn1c(C)cc(C2=NNC(=NC3CC3)SC2)c1C	C8 TRAIL sens 78, PPC-1+TRAIL kill 89, FLuc inh counter 96 | PPC1 cytotox 88
CC(=O)Oc1ccc(-c2csc(Nc3ccc(Cl)cn3)n2)cc1	none (no result: PPC-1+TRAIL kill, Wee1 degr inh, PKD1 kinase inh, FLuc stim CS, FLuc inh counter)
CCOc1ccc(-n2nc(C(=O)NCCOC)c3ccccc3c2=O)cc1	none
CCOc1ccc(NC(=O)c2ccccc2O)cc1	C8 TRAIL sens 58.5, PPC-1+TRAIL kill 68.2, FLuc inh counter 87.4 | PPC1 cytotox 64.1
CCOc1ccc(OCc2cccc(C(=O)O)c2)cc1	C8 TRAIL sens 83.7, PPC-1+TRAIL kill 58.9, FLuc inh counter 92.8 (no result: Wee1 degr inh, PKD1 kinase inh) | PPC1 cytotox 58.5
CCOC(=O)c1ccccc1NC(=O)CSc1ccc(-c2cccnc2)nn1	none | PPC1 cytotox inactive
Cc1ccc(C(=O)Nc2ccc3nccnc3c2)cc1	C8 TRAIL sens 76, PPC-1+TRAIL kill 74, FLuc inh counter 89 | PPC1 cytotox 74
Cc1ccc(NC(=O)N2CCc3ccccc32)cc1C	C8 TRAIL sens 66, PPC-1+TRAIL kill 55, FLuc inh counter 86 | PPC1 cytotox 59
COc1ccc(/C=C2\COc3ccccc3C2=O)c(OC)c1	none (no result: PPC-1+TRAIL kill, Wee1 degr inh, PKD1 kinase inh, FLuc stim CS, FLuc inh counter)
Cc1cc(NC(=O)c2ccc3c(c2)OCCO3)ccc1NC(=O)c1ccco1	C8 TRAIL sens 63, PPC-1+TRAIL kill 51, FLuc inh counter 82 | PPC1 cytotox inactive
Cc1ccc(C)c(N2CCN(C(=O)C34CC5CC(C3)CC(n3nnc(C)n3)(C5)C4)CC2)c1	none (no result: PKD1 kinase inh, FLuc stim CS, FLuc inh counter)
CCCc1ccc(NC(=O)C2CCCN(c3cnccn3)C2)cc1 (stereo not given)	none (no result: PPC-1+TRAIL kill, Wee1 degr inh, PKD1 kinase inh, FLuc stim CS, FLuc inh counter)
Cc1cc(C)c(C#N)c(SCc2nc3ccccc3c(=O)[nH]2)n1	C8 TRAIL sens 77, PPC-1+TRAIL kill 80 | PPC1 cytotox 79
Cc1ccc(N/C=C/C(=O)c2cccs2)cc1	C8 TRAIL sens 88, PPC-1+TRAIL kill 86, FLuc inh counter 97 | PPC1 cytotox 85
Cc1ccnc(NC(=O)COc2ccccc2[N+](=O)[O-])c1	C8 TRAIL sens 52, FLuc inh counter 81 | PPC1 cytotox 52
COc1ccc(C2/C=C\CN(CC(C)C)CC(=O)N2Cc2cccc(F)c2)cc1 (stereo not given)	none (no result: PPC-1+TRAIL kill, Wee1 degr inh, PKD1 kinase inh, FLuc stim CS, FLuc inh counter)
CCOc1ccc(NC(=O)c2ccccc2CO)cc1	none
O=C1Nc2cc(C(=O)NCCCN3CCCC3)ccc2S/C1=C\c1ccccc1	none (no result: PPC-1+TRAIL kill, Wee1 degr inh, PKD1 kinase inh, FLuc stim CS, FLuc inh counter)
O=C(Nc1ccc(N2CCCCC2)cc1)c1ccccc1	C8 TRAIL sens 74, PPC-1+TRAIL kill 66, FLuc inh counter 88 | PPC1 cytotox 61
CC(=O)Nc1ccc(-c2csc(Nc3cccc(C)n3)n2)cc1	none
Cc1cc(=O)n2nc(N3CCCC(C(=O)N4CCN(c5ccccc5)CC4)C3)sc2n1 (stereo not given)	none | PPC1 cytotox inactive
CCC(=O)Nc1ccc2c(c1)nc1n2CCSC1	none
CCN(C(=O)COC(=O)c1ccccc1NCCO)C1CCS(=O)(=O)C1 (stereo not given)	none (no result: PPC-1+TRAIL kill, Wee1 degr inh, PKD1 kinase inh, FLuc stim CS, FLuc inh counter)
CCOC(=O)c1nn(-c2ccc(C)cc2)c(=O)cc1OCC(=O)Nc1ccc(OC)cc1	none (no result: PPC-1+TRAIL kill, Wee1 degr inh, PKD1 kinase inh, FLuc stim CS, FLuc inh counter)
Cc1cc(C2C(=O)c3ccccc3C2=O)c(C)c(C)c1C	none (no result: PPC-1+TRAIL kill, Wee1 degr inh, PKD1 kinase inh, FLuc stim CS, FLuc inh counter)
COc1ccc(-c2cn3cc(C(=O)NN)ccc3n2)cc1	none
CCN1CCN(C(=O)c2ccc(-c3nc4ccccc4s3)s2)CC1	none
CCOc1ccc(NC(=O)Nc2cccc(C(=O)O)c2)cc1	C8 TRAIL sens 82.5, PPC-1+TRAIL kill 73.2, FLuc inh counter 92.3 | PPC1 cytotox 64.6
COc1cccc(C(=O)Nc2nc3ccccc3[nH]2)c1	C8 TRAIL sens 83, PPC-1+TRAIL kill 71, FLuc inh counter 91 | PPC1 cytotox 73
COc1ccc(-c2n(CC(=O)OC3CC(C)CCC3C(C)C)c3ccccc3[n+]2C)cc1 (stereo not given)	none | PPC1 cytotox 52
